These results are taken from PubChem BioAssay AID588829 (Broad Institute, 2011).

Calls of active or inactive are those of the source.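 How the source made its calls: active means compounds lowering the cell energy light signal whose fitted half-effect dose is at most twice the top tested dose; inconclusive means flat curve with a 30 to 70% drop, or poor fit; inactive means the rest.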

By IC50 is commonly meant the concentration that inhibits the measured activity by half.

Test system in the first assay: not listed separately
As to the kind of experiment: cytotoxicity in ldlA[mSR-BI] CHO cells, dose response, cytotoxicity control for SR-BI HDL uptake inhibitor project, cell-based, CellTiter-Glo luminescence, 24 h, dry powder, set 2 (AID 588829). Particulars: ldlA[mSR-BI] CHO cells viability, CellTiter-Glo ATP luminescence, 24 h; at 30 µM (top of the series). In short, it runs like this:
(§1)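 Detection: CellTiter-Glo luminescence reporting cellular ATP | Assay system: ldlA[mSR-BI] cells | Timing: 24 h compound exposure at 37 °C, 10 min reagent incubation | Buffer or medium: Ham's F12 growth medium with 10% FCS | Doses: Compound series of 8 concentrations, delivered by pin transfer | Read-out basis: Viability IC50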
Consider `C[C@@H]1CN([C@@H](C)CO)C(=O)Cc2cc(NC(=O)Nc3ccc(C(F)(F)F)cc3)ccc2O[C@@H]1CN(C)S(=O)(=O)c1ccc(Cl)cc1`, for which the activity change, negative = toxicity is -71.3% (inactive).

The assay is the same for the next values; noted with them: ldlA[mSR-BI] CHO cells viability, CellTiter-Glo ATP luminescence, 24 h; at 35 µM (top of the series).
Consider `CC(=O)N1CCc2cc(-c3nc(NC(=O)c4cccc(OC(F)(F)F)c4)sc3C)ccc21`, for which the activity change, negative = toxicity was -14.1% (inactive).

Take `CCC(=O)N1CCc2cc(-c3csc(NC(=O)c4cccc(OC)c4)n3)ccc21`: the activity change, negative = toxicity is 2.38% (inactive).

With `C[C@@H]1CN([C@H](C)CO)C(=O)c2cc(NC(=O)Cc3cn(C)c4ccccc34)ccc2O[C@H]1CN(C)S(=O)(=O)c1ccc(Cl)cc1`, the activity change, negative = toxicity is 3.86% (inactive).

Take `CC(C)(Sc1cc(C(C)(C)C)c(O)c(C(C)(C)C)c1)Sc1cc(C(C)(C)C)c(O)c(C(C)(C)C)c1`: the activity change, negative = toxicity is 14.8% (inactive).

With `COc1ccc(-c2cc(CC(=O)N(C3CCCCC3)C(C)C(=O)NC3CCCC3)no2)cc1OC` (stereo unspecified), the activity change, negative = toxicity is 13.9% (inactive).

Turning to `Cc1ccc2oc(-c3cccc(NC(=O)c4cc(-n5cnnc5)ccc4Cl)c3)nc2c1`, the activity change, negative = toxicity was -6.36% (inactive).

For `COc1cc(OC)cc(C(=O)Nc2nc(-c3ccc4c(c3)CCN4C(=O)CN(C)C)cs2)c1`, the activity change, negative = toxicity was 8.9% (inactive).

With `COc1cc(OC)cc(C(=O)Nc2nc(-c3ccc4c(c3)CCN4C(=O)OC(C)(C)C)cs2)c1`, the activity change, negative = toxicity was 12.9% (inactive).

`C[C@H](C(=O)NC1CCCC1)N(C(=O)Cn1nnc(-c2ccc3c(c2)OCO3)n1)C1CCCCC1`: the activity change, negative = toxicity was 11.2% (inactive).

Consider `COc1c(NC(=O)C(=O)c2ccc(OCCN3CCOCC3)c3ccccc23)cc(C(C)(C)C)cc1NS(C)(=O)=O`, for which the activity change, negative = toxicity is -4.11% (inactive).

For the compound `CC1CCC/C=C/C2CC(O)CC2C(O)/C=C\C(=O)O1` (stereo unspecified), the activity change, negative = toxicity was -13.3% (inactive).

Take `COCC(=O)N1CCc2cc(-c3csc(NC(=O)c4cc(OC)cc(OC)c4)n3)ccc21`: the activity change, negative = toxicity was 10.9% (inactive).

Regarding `CCC(=O)N1CC(C)(C)c2cc(-c3csc(NC(=O)c4cc(OC)cc(OC)c4)n3)ccc21`, the activity change, negative = toxicity was 1.55% (inactive).

In the case of `CCNC(=O)N1CCc2cc(-c3csc(NC(=O)c4cc(OC)cc(OC)c4)n3)ccc21`, the activity change, negative = toxicity was 9.7% (inactive).

The subject of a further assay is ldlA[mSR-BI] CHO cells viability, CellTiter-Glo ATP luminescence, 24 h. Described as above.
Details: not given
In short, it runs like this: as §1
Consider `CCCCCCC1CCC/C1=N\NC(N)=S` (stereo unspecified), for which the IC50 was 9.05 µM.
